Data reported in ChEMBL document CHEMBL3272112, “Cycloalkanones. 8. Hypocholesterolemic activity of long-chain ketones related to pentadecanone” (J Med Chem, 1976).

How the values were obtained:
Rattus norvegicus [1] = test: Toxicity in Sprague-Dawley rat assessed as effect on RNA level in liver at 10 mg/kg/day measured after 16 days (reference value: 100 +/- 6%); format: organism-based; conditions: in vivo, 384 h
Rattus norvegicus [2] = species on record: Rattus norvegicus; test: Disruption of rat liver cell membrane assessed as unlysed cells at 10 mg per gram of tissue measured at 15 mins (reference value: 91 +/- 6%); format: functional
How it was run: (§1)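 Rat liver 10% homogenate in 0.25 M sucrose + 0.001 M EDTA, pH 7.2, incubated at 37°C with Hanke's buffer pH 7.2 and drug suspended in 1% CMC (dose as mg drug per g wet liver); turbidity read as absorbance at 660 nm over 0–4 hr, falling absorbance taken as lysis; expressed as % unlysed cells; vehicle 1% CMC control.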

Rattus norvegicus [3] = test: Toxicity in Sprague-Dawley rat assessed as food intake at 1 mg/kg/day measured after 2 weeks (reference value: 24.8 +/- 1.1 g/day); format: organism-based; conditions: in vivo, 336 h
Rattus norvegicus [4] = species on record: Rattus norvegicus; test: Disruption of rat liver cell membrane assessed as unlysed cells at 5 mg per gram of tissue measured at 15 mins (reference value: 91 +/- 6%); format: functional; how it was run: as §1
Rattus norvegicus [5] = species on record: Rattus norvegicus; test: Disruption of rat liver cell membrane assessed as unlysed cells at 25 mg per gram of tissue measured at 2 hrs (reference value: 77 +/- 8%); format: functional; how it was run: as §1
Rattus norvegicus [6] = test: Toxicity in Sprague-Dawley rat assessed as effect on protein level in liver at 10 mg/kg/day measured after 16 days (reference value: 100 +/- 5%); format: organism-based; conditions: in vivo, 384 h
Rattus norvegicus [7] = test: Hypocholesterolemic activity in Sprague-Dawley rat assessed as serum cholesterol level at 1 mg/kg/day, po administered via intubation measured on day 4 by Liebermann-Burchard method relative to control; format: functional
How it was run: (§2)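 Male Sprague-Dawley rats given compound homogenized in 1% CMC once daily at 11:00 a.m. by oral intubation needle (0.2 cc), doses calculated on weekly body weights; tail-vein blood drawn 24 h after last dose; nonhemolyzed serum (30 μ) assayed by modified Liebermann-Burchard method; N = 8; % of control, mean ± SD; Student's t test.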

Rattus norvegicus [8] = test: Hypocholesterolemic activity in Sprague-Dawley rat assessed as serum cholesterol level at 10 mg/kg/day, po administered via intubation measured on day 16 by Liebermann-Burchard method relative to control; format: functional; how it was run: as §2
Rattus norvegicus [9] = test: Toxicity in Sprague-Dawley rat assessed as effect on glycogen level in liver at 10 mg/kg/day measured after 16 days (reference value: 100 +/- 26%); format: organism-based; conditions: in vivo, 384 h
Rattus norvegicus [10] = test: Hypocholesterolemic activity in Sprague-Dawley rat assessed as serum cholesterol level at 20 mg/kg/day, po administered via intubation measured on day 16 by Liebermann-Burchard method relative to control; format: functional; how it was run: as §2
Rattus norvegicus [11] = test: Toxicity in Sprague-Dawley rat assessed as increase in vesicular gland weight at 10 mg/kg/day administered for 16 days measured on day 16 post last dose relative to total body weight (reference value: 0.118 +/- 0.062%); format: organism-based; conditions: in vivo, 384 h
Rattus norvegicus [12] = test: Toxicity in Sprague-Dawley rat assessed as change in heart weight at 10 mg/kg/day administered for 16 days measured on day 16 post last dose relative to total body weight (reference value: 0.39 +/- 0.04%); format: organism-based; conditions: in vivo, 384 h
Rattus norvegicus [13] = species on record: Rattus norvegicus; test: Disruption of rat liver cell membrane assessed as unlysed cells at 5 mg per gram of tissue measured at 1 hr (reference value: 90 +/- 4%); format: functional; how it was run: as §1
Rattus norvegicus [14] = test: Uterotrophic activity in ovariectomized weaned Sprague-Dawley rat assessed as uterine weight at 10 mg/kg/day measured after 3 days (reference value: 100 +/- 15%); format: ADME, organism-based, Uterus; conditions: in vivo, 72 h
How it was run: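 Weaned rats were ovariectomized and left untreated for 3 days. They were then dosed for 3 days with 17-ethinylestradiol 10 µg/kg/day or test compound 10 mg/kg/day, with 1% CMC as the vehicle control. Rats were then killed and the uterus removed, trimmed and weighed. Results are % of control uterine weight, mean ± SD; N = 7; Student's t test.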

Rattus norvegicus [15] = test: Toxicity in Sprague-Dawley rat assessed as effect on lipid level in liver at 10 mg/kg/day measured after 16 days (reference value: 100 +/- 13%); format: organism-based; conditions: in vivo, 384 h
Rattus norvegicus [16] = test: Hypocholesterolemic activity in Sprague-Dawley rat assessed as serum cholesterol level at 1 mg/kg/day, po administered via intubation measured on day 16 by Liebermann-Burchard method relative to control; format: functional; how it was run: as §2
Rattus norvegicus [17] = species on record: Rattus norvegicus; test: Disruption of rat liver cell membrane assessed as unlysed cells at 10 mg per gram of tissue measured at 30 mins (reference value: 93 +/- 7%); format: functional; how it was run: as §1
Rattus norvegicus [18] = test: Toxicity in Sprague-Dawley rat assessed as atrophy of testis at 10 mg/kg/day administered for 16 days measured on day 16 post last dose; format: organism-based; conditions: in vivo, 384 h
[19] = Toxicity in CF1 mouse; format: organism-based; conditions: in vivo
How it was run: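 Male CF1 mice; acute lethality measured and LD50 calculated by the Litchfield and Wilcoxon method.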

Rattus norvegicus [20] = test: Toxicity in Sprague-Dawley rat assessed as increase in testes weight at 10 mg/kg/day administered for 16 days measured on day 16 post last dose relative to total body weight (reference value: 1.09 +/- 0.01%); format: organism-based, Testis; conditions: in vivo, 384 h
Rattus norvegicus [21] = species on record: Rattus norvegicus; test: Disruption of rat liver cell membrane assessed as unlysed cells at 5 mg per gram of tissue measured at 2 hrs (reference value: 77 +/- 8%); format: functional; how it was run: as §1
Rattus norvegicus [22] = test: Toxicity in Sprague-Dawley rat assessed as increase in body weight at 10 mg/kg/day measured on day 10 (reference value: 160 +/- 13%); format: organism-based; conditions: in vivo
Rattus norvegicus [23] = test: Hypocholesterolemic activity in Sprague-Dawley rat assessed as serum cholesterol level at 50 mg/kg/day, po administered via intubation measured on day 16 by Liebermann-Burchard method relative to control; format: functional; how it was run: as §2
Rattus norvegicus [24] = test: Toxicity in Sprague-Dawley rat assessed as increase in body weight at 5 mg/kg/day administered for 16 days measured on day 16 post last dose (reference value: 195 +/- 16%); format: organism-based; conditions: in vivo, 384 h
Rattus norvegicus [25] = test: Toxicity in Sprague-Dawley rat assessed as food intake at 20 mg/kg/day measured after 2 weeks (reference value: 24.8 +/- 1.1 g/day); format: organism-based; conditions: in vivo, 336 h
Rattus norvegicus [26] = test: Hypocholesterolemic activity in Sprague-Dawley rat assessed as serum cholesterol level at 50 mg/kg/day, po administered via intubation measured on day 4 by Liebermann-Burchard method relative to control; format: functional; how it was run: as §2
Rattus norvegicus [27] = species on record: Rattus norvegicus; test: Disruption of rat liver cell membrane assessed as unlysed cells at 5 mg per gram of tissue measured at 4 hrs (reference value: 17 +/- 4%); format: functional; how it was run: as §1
Rattus norvegicus [28] = species on record: Rattus norvegicus; test: Disruption of rat liver lysosomal membrane assessed as free acid phosphatase activity at 10 mg per gram of tissue measured after 1 hr (reference value: 100 +/- 16%); format: functional, tissue-based
How it was run: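 10% rat liver homogenate incubated with Hanke's buffer pH 7.2 and drug suspension in 1% CMC in a shaker at 37°C; aliquot removed after 1 hr and percent free (unbound) acid phosphatase activity determined as an index of lysosomal membrane rupture.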

Rattus norvegicus [29] = test: Hypocholesterolemic activity in Sprague-Dawley rat assessed as serum cholesterol level at 5 mg/kg/day, po administered via intubation measured on day 10 by Liebermann-Burchard method relative to control; format: functional; how it was run: as §2
Rattus norvegicus [30] = test: Toxicity in Sprague-Dawley rat assessed as food intake at 50 mg/kg/day measured after 1 week (reference value: 20.9 +/- 4.9 g/day); format: organism-based; conditions: in vivo, 168 h
Rattus norvegicus [31] = test: Toxicity in Sprague-Dawley rat assessed as food intake at 1 mg/kg/day measured after 1 week (reference value: 20.9 +/- 4.9 g/day); format: organism-based; conditions: in vivo, 168 h

## CCCCCCCCCCCCCCC(C)=O
Rattus norvegicus [1]
  Activity: 111%
Rattus norvegicus [2]
  Activity: 96%
Rattus norvegicus [3]
  Activity: 26.6 g/day
Rattus norvegicus [4]
  Activity: 95%
Rattus norvegicus [5]
  Activity: 85%
Rattus norvegicus [6]
  Activity: 107%
Rattus norvegicus [7]
  Activity: 82%
Rattus norvegicus [8]
  Activity: 58%
Rattus norvegicus [9]
  Activity: 105%
Rattus norvegicus [10]
  Activity: 69%
Rattus norvegicus [11]
  Activity: 0.121%
Rattus norvegicus [12]
  Activity: 0.39%
Rattus norvegicus [13]
  Activity: 91%
Rattus norvegicus [14]
  Activity: 64%
Rattus norvegicus [15]
  Activity: 101%
Rattus norvegicus [16]
  Activity: 71%
Rattus norvegicus [17]
  Activity: 95%
Rattus norvegicus [18]
  Activity: Non-toxic
[19]
  LD50: 1750 mg/kg
Rattus norvegicus [20]
  Activity: 1.13%
Rattus norvegicus [21]
  Activity: 83%
Rattus norvegicus [22]
  Activity: 145%
Rattus norvegicus [23]
  Activity: 68%
Rattus norvegicus [24]
  Activity: 244%
Rattus norvegicus [25]
  Activity: 24.2 g/day
Rattus norvegicus [26]
  Activity: 75%
Rattus norvegicus [27]
  Activity: 17%
Rattus norvegicus [28]
  Activity: 89%
Rattus norvegicus [29]
  Activity: 78%
Rattus norvegicus [30]
  Activity: 22.5 g/day
Rattus norvegicus [31]
  Activity: 22.3 g/day
